Laboratory results published in ChEMBL document CHEMBL4765236, “Insights into the Antimicrobial Activity and Cytotoxicity of Engineered α-Helical Peptide Amphiphiles” (J Med Chem, 2016).
Calls of active or inactive are those of the source. No cut-off for these calls is given here.

Legend:
[1] = tested on: Escherichia coli; assay: Antibacterial activity against Escherichia coli ATCC 35150 assessed as bacterial growth inhibition incubated for 18 to 24 hrs by microtiter broth dilution method; assay type: functional; settings: time 18-24 hrs
How it was run: (§1)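 Log-phase cells (grown overnight at 37 °C, subcultured in MHB) diluted to 10^5 CFU/mL in MHB and mixed 1:1 with serial peptide dilutions prepared in 0.01% acetic acid/0.2% BSA. Incubated 37 °C for 18-24 h. MIC is the lowest concentration giving no growth by OD492. Reported as the average of 3-5 independent experiments.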

[2] = tested on: Salmonella enterica subsp. enterica serovar Paratyphi B; assay: Antibacterial activity against Salmonella paratyphi B CICC 21495 assessed as bacterial growth inhibition incubated for 18 to 24 hrs by microtiter broth dilution method; assay type: functional; settings: time 18-24 hrs
How it was run: (§2)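 Log-phase bacteria grown at 37 °C in MHB, diluted to 10^5 CFU/mL, mixed 1:1 with serial peptide dilutions (peptide diluted in 0.01% acetic acid, 0.2% BSA); 37 °C for 18-24 h. MIC read by OD492 as lowest concentration giving no growth; mean of 3-5 independent experiments.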

[3] = tested on: Salmonella paratyphi; assay: Antibacterial activity against Salmonella paratyphi C CICC 21512 assessed as bacterial growth inhibition incubated for 18 to 24 hrs by microtiter broth dilution method; assay type: functional; settings: Salmonella enterica, time 18-24 hrs; how it was run: as §2
[4] = tested on: Salmonella enterica; assay: Antibacterial activity against Salmonella choleraesuis ATCC 13312 assessed as bacterial growth inhibition incubated for 18 to 24 hrs by broth dilution method; assay type: functional; settings: time 18-24 hrs; how it was run: as §2
[5] = tested on: Staphylococcus aureus; assay: Antibacterial activity against Staphylococcus aureus GIM 1.160 assessed as bacterial growth inhibition incubated for 18 to 24 hrs by microtiter broth dilution method; assay type: functional; settings: time 18-24 hrs; how it was run: as §1
[6] = tested on: Listeria monocytogenes; assay: Antibacterial activity against Listeria monocytogenes CICC 21633 assessed as bacterial growth inhibition incubated for 18 to 24 hrs by microtiter broth dilution method; assay type: functional; settings: time 18-24 hrs; how it was run: as §1
[7] = tested on: Pseudomonas fluorescens; assay: Antibacterial activity against Pseudomonas fluorescens CICC 21620 assessed as bacterial growth inhibition incubated for 18 to 24 hrs by microtiter broth dilution method; assay type: functional; settings: time 18-24 hrs; how it was run: as §1
[8] = Therapeutic index, ratio of MHC10 for human RBC to geometric mean of peptide MIC for Escherichia coli O157:H7 CICC 21530; assay type: toxicity; settings: human red blood cells (RBC), pooled result: one value given for 11 cell lines, strains, targets or settings, read-out: TI
How it was run: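 Therapeutic index = MHC (peptide concentration giving 10% hemolysis of human RBCs, 1 h, 37 °C, A540) divided by geometric mean of MICs from broth microdilution (10^5 CFU/mL in MHB, 37 °C, 18-24 h, OD492).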

[9] = tested on: RAW264.7; assay: Cytotoxicity against mouse RAW264.7 cells assessed as increase in cell viability at 64 uM incubated for 24 hrs by MTT assay relative to control; assay type: cell-based; settings: raw264.7, 24 h
How it was run: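 RAW264.7 macrophages were grown in DMEM with 10% FBS, 2 mM glutamine and penicillin/streptomycin at 37 °C in 5% CO2. Cells seeded at 1.0-2.0 × 10^4 per well and treated with peptide (final 0.25-64 µM) for 24 h at 37 °C. MTT at 0.5 mg/mL added for 4 h, formazan dissolved in DMSO, read at 570 nm.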

[10] = tested on: Escherichia coli; assay: Antibacterial activity against Escherichia coli O157:H7 CICC 21530 assessed as bacterial growth inhibition incubated for 18 to 24 hrs in presence of 1 mM MgCl2 by microtiter broth dilution method (reference value: 0.85 to > 71.5 uM); assay type: functional; settings: time 18-24 hrs
[11] = tested on: Escherichia coli; assay: Antibacterial activity against Escherichia coli O157:H7 CICC 21530 assessed as bacterial growth inhibition incubated for 18 to 24 hrs in presence of 2 mM CaCl2 by microtiter broth dilution method (reference value: 0.85 to > 71.5 uM); assay type: functional; settings: time 18-24 hrs
[12] = tested on: Cell membrane; assay: Induction of inner membrane permeabilization in Escherichia coli O157:H7 CICC 21530 assessed as cytoplasmic beta-galactosidase release at 1 times MIC using ONPG as substrate by […]; assay type: subcellular
[13] = tested on: Cell membrane; assay: Induction of cell membrane depolarization in Escherichia coli O157:H7 CICC 21530 assessed as increase in fluorescence intensity at 0.5 to 2 times MIC preincubated for 90 mins followed by KCl addition and measured after 15 to 30 mins by DiSC3-5 staining based fluorescence spectroscopic technique; assay type: subcellular; settings: time 105-120 min
[14] = tested on: Cell membrane; assay: Induction of cell membrane disruption in Escherichia coli O157:H7 CICC 21530 assessed as propidium iodide-positive cells at 2 times MIC measured after 30 mins by flow cytometry analysis (reference value: 5.7 %); assay type: subcellular
[15] = tested on: RAW264.7; assay: Antiinflammatory activity against mouse RAW264.7 cells assessed as inhibition of LPS-induced nitric oxide production measured after 24 hrs by Griess reagent based ELISA; assay type: functional, cell-based; settings: dose 0.5-64 µM
How it was run: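 RAW264.7 cells plated at 1-2 × 10^5 cells/mL and stimulated with 500 ng/mL LPS with or without peptide (0.5-64 µM) for 24 h at 37 °C. Controls were untreated cells and LPS alone. TNF-α in the supernatant measured by ELISA. NO measured by Griess reagent (1% sulfanilamide, 0.1% naphthylethylenediamine, 5% phosphoric acid).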

[16] = tested on: Staphylococcus aureus; assay: Antibacterial activity against Staphylococcus aureus ATCC 29213 assessed as bacterial growth inhibition incubated for 18 to 24 hrs in presence of 150 mM NaCl by microtiter broth dilution method (reference value: 0.43 to > 71.5 uM); assay type: functional; settings: time 18-24 hrs
[17] = tested on: Staphylococcus aureus; assay: Antibacterial activity against Staphylococcus aureus ATCC 29213 assessed as bacterial growth inhibition incubated for 18 to 24 hrs in presence of 6 mM NH4Cl by microtiter broth dilution method (reference value: 0.43 to > 71.5 uM); assay type: functional; settings: time 18-24 hrs
[18] = tested on: Staphylococcus aureus; assay: Antibacterial activity against Staphylococcus aureus ATCC 29213 assessed as bacterial growth inhibition incubated for 18 to 24 hrs in presence of 2 mM CaCl2 by microtiter broth dilution method (reference value: 0.43 to > 71.5 uM); assay type: functional; settings: time 18-24 hrs
[19] = tested on: Staphylococcus aureus; assay: Bactericidal activity against Staphylococcus aureus ATCC 29213 assessed as bacterial killing at 1 times MIC by time kill assay; assay type: functional, organism-based; settings: time 1085.0 min, TDE = time-dependent effect
How it was run: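 Log-phase S. aureus 29213 exposed to peptide at 1 × MIC in 10 mM PBS pH 7.4 at 37 °C for 0-90 min. Aliquots taken at fixed intervals, diluted and plated on nutrient agar, and colonies counted after 18 h at 37 °C. Average of three independent assays.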

[20] = tested on: Erythrocyte; assay: Hemolytic activity against human red blood cells assessed as hemoglobin release at 64 uM measured after 1 hr by microplate reader analysis; assay type: ADME, cell-based
How it was run: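 Fresh heparinized human RBCs washed three times in 10 mM PBS pH 7.4 and resuspended to about 1% (v/v) (5.4 × 10^8 cells/mL). Mixed 1:1 with peptide in PBS for 1 h at 37 °C, then centrifuged. Supernatant hemoglobin read at A540. PBS set as 0% and 0.1% Triton X-100 as 100% hemolysis. MHC is the concentration causing 10% hemolysis.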

[21] = tested on: Cell membrane; assay: Induction of outer membrane permeabilization in Escherichia coli O157:H7 CICC 21530 assessed as increase in fluorescence intensity by NPN-dye based fluorescence assay; assay type: subcellular; settings: dose 0.625-7.5 µM

Substance	MIC [1]	MIC [2]	MIC [3]	MIC [4]	MIC [5]	MIC [6]	MIC [7]	selectivity ratio [8]	Activity [9]	MIC [10]	MIC [11]	Activity [12]	Activity [13]	Activity [15]	MIC [16]	MIC [17]	MIC [18]	Activity [19]	Activity [20]	Activity [21]	further results
H-WGEAFSAGVHRLANGGNG-NH2	> 71.2 µM	> 71.2 µM	> 71.2 µM	> 71.2 µM	> 71.2 µM	> 71.2 µM	> 71.2 µM	1	73.62%	> 71.2 µM	> 71.2 µM	inactive	Active	Dose-dependent effect	> 71.2 µM	> 71.2 µM	> 71.2 µM	Tde	Non-Toxic		Activity [14]: 27.7%
H-WGRAFRRGVRRLARGGRR-NH2	29.3 µM	3.67 µM	7.33 µM	14.7 µM	7.33 µM	7.33 µM	29.3 µM	7.51	74.8%	3.67 µM	7.33 µM	inactive	Active	Dose-dependent effect	14.7 µM	7.33 µM	7.33 µM	Tde	Non-Toxic	Dose-dependent effect	
H-WGRAFRRLVRRLARGLRR-NH2	13.9 µM	6.97 µM	3.49 µM	13.9 µM	1.74 µM	1.74 µM	55.8 µM	10.3	64.79%	6.97 µM	13.9 µM	inactive	Active	Dose-dependent effect	6.97 µM	1.74 µM	3.49 µM	Tde	Non-Toxic	Dose-dependent effect	
H-WGRAFSAGVHRLANGGNG-NH2	> 70.1 µM	> 70.1 µM	> 70.1 µM	> 70.1 µM	70.1 µM	> 70.1 µM	> 70.1 µM	1	77.58%	> 70.1 µM	> 70.1 µM	inactive	Active	Dose-dependent effect	> 70.1 µM	> 70.1 µM	> 70.1 µM	Tde	Non-Toxic	Dose-dependent effect	
H-WGRAFSAGVHRLARGGRG-NH2	> 67 µM	> 67 µM	> 67 µM	33.5 µM	> 67 µM	67 µM	> 67 µM	1.55	87.22%	67 µM	> 67 µM	inactive	Active	Dose-dependent effect	> 67 µM	> 67 µM	> 67 µM	Tde	Non-Toxic	Dose-dependent effect	
H-WGRAFSRGVRRLARGGRG-NH2	31.8 µM	15.9 µM	15.9 µM	15.9 µM	15.9 µM	31.8 µM	> 63.5 µM	4.26	85.48%	7.94 µM	15.9 µM	inactive	Active	Dose-dependent effect	> 63.5 µM	> 63.5 µM	> 63.5 µM	Tde	Non-Toxic	Dose-dependent effect	
H-WLRAFRRLVRRLARGLRR-NH2	1.7 µM	0.85 µM	0.43 µM	1.7 µM	0.43 µM	0.21 µM	0.43 µM	20.5	40.73%	0.85 µM	3.4 µM	Active	Active	Dose-dependent effect	1.7 µM	0.43 µM	0.43 µM	Tde	Non-Toxic	Dose-dependent effect	Activity [14]: 98%
H-WLRAFRRLVRRLARLLRR-NH2	26.6 µM	3.32 µM	6.65 µM	13.3 µM	1.66 µM	3.32 µM	53.2 µM	4.83	48.25%	> 53.2 µM	> 53.2 µM	inactive	Active	Dose-dependent effect	26.6 µM	1.66 µM	13.3 µM	Tde	Non-Toxic	Dose-dependent effect	
